These results are taken from ChEMBL document CHEMBL4385623, “Advances in the structural studies of antibiotic potentiators against Escherichia coli” (2019).

Converted amounts (≈) assume the structure as drawn. The source made the active and inactive calls. The calls are words filed in the database; no cut-off is given here. Peptide text beside a SMILES is read from it. * marks the point of attachment. βNA = c1ccc2cc(N*)ccc2c1

In assay [1] the test system is Escherichia coli. Description: Antibacterial activity against Escherichia coli ATCC 25922 incubated for 24 hrs by spectrophotometric based assay. Format: functional. Conditions: ATCC 25922, 24 h. The method, boiled down: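 Intrinsic MIC by broth microdilution. Log-phase cells at 5 × 10^5 CFU/ml in cation-adjusted Mueller-Hinton broth with two-fold serial dilutions of test compound. Aerobic incubation 24 h at 37 °C, then OD600 read. MIC is the lowest concentration giving ≥90% growth inhibition versus drug-free controls.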

Assay [2] deals with Escherichia coli. Description: Potentiation of clarithromycin-induced antibacterial activity against Escherichia coli ATCC 25922 assessed as fold reduction in clarithromycin MIC at 12.5 ug/ml incubated for 24 hrs by spectrophotometric based assay.
In assay [3] the test system is Escherichia coli. Description: Induction of outer membrane permeabilization in Escherichia coli ATCC 25922 assessed as increase in NPN uptake at 1.56 to 12.5 ug/ml incubated for 10 mins by fluorescence assay. Format: functional, organism-based. An outline of the steps:
(§1)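 Log-phase cells grown in CAMH, washed, and resuspended in PBS to OD600 1.0. NPN added at 10 μM final for 10 min at room temperature. Compound (1/32–¼ MIC, DMSO vehicle) added, four replicates, then 10 min in the dark at room temperature. Fluorescence read at ex 350/em 420 nm. The 10-min average, minus vehicle wells, is the corrected value.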

In assay [4] the test system is Escherichia coli. Description: Induction of outer membrane permeabilization in Escherichia coli ATCC 25922 assessed as increase in propidium iodide uptake at 1.56 to 12.5 ug/ml by propidium iodide staining based flow cytometric analysis. Format: functional, organism-based. An outline of the steps:
(§2)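 Flow cytometry. Log-phase cells grown in CAMH and diluted in PBS to 4 × 10^6 CFU/ml. Compound added at 1/32–¼ MIC (DMSO vehicle controls), in triplicate. Propidium iodide added at 50 μM final; 1 h in the dark at room temperature. Excitation 488 nm, emission 620/30 nm, 30,000 cells per sample. Result is percent PI-positive cells.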
(In general: In flow cytometry, cells or beads pass a laser one at a time.)

Assay [5] relates to Escherichia coli. Description: Induction of inner membrane permeabilization in Escherichia coli ATCC 25922 assessed as increase in propidium iodide uptake at 1.56 to 12.5 ug/ml by PI staining based flow cytometric analysis. Format: functional, organism-based. An outline of the steps:
as §2

In assay [6] the test system is Escherichia coli. Description: Disruption of membrane potential in Escherichia coli ATCC 25922 at 12.5 ug/ml incubated fro 30 mins by DiOC2 probe based flow cytometric analysis. Format: functional, organism-based. An outline of the steps: (§3)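 Log-phase cells grown in CAMH, diluted in PBS to 2 × 10^6 CFU/ml, and treated with compound at ¼ MIC. Controls were DMSO vehicle and 2 μg/ml CCCP, with 0.2% DMSO in all tubes, in triplicate. DiOC2 added at 30 μM; 30 min in the dark at room temperature. Flow cytometry at 488 nm excitation, 10,000 cells. Red (620/30) to green (525/20) fluorescence ratio reported.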

Assay [7] has as its system Escherichia coli. Description: Potency index, ratio of potentiation of clarithromycin-induced antibacterial activity of PAbetaN to potentiation of clarithromycin-induced antibacterial activity of test compound against Escherichia coli ATCC 25922 assessed as fold reduction in clarithromycin MIC at 12.5 uM incubated for 24 hrs by spectrophotometric based assay. Format: functional.

In assay [8] the test system is Escherichia coli ATCC 25922. Description: Inhibition of AcrAB-TolC efflux pump in Escherichia coli ATCC 25922 assessed as inhibition of Hoechst 33342 efflux at 1.56 to 12.5 ug/ml pre-incubated for 5 mins followed by glucose addition by Hoechst 33342 staining based fluorescence assay. An outline of the steps: (§4)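 Overnight cells washed and resuspended in PBS + 1 mM MgCl2 to OD600 1.0. Energy depleted with 3.13 μM CCCP for 20 min at 37 °C. Loaded with 10 μM Hoechst 33342 for 20 min, then mixed with compound (1/32–¼ MIC, DMSO vehicle) and preincubated 5 min at 37 °C. Efflux started with 50 mM glucose. Fluorescence (ex 355/em 460 nm) read each minute for 40 min at 37 °C.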

The test system of assay [9] is Escherichia coli. Description: Induction of outer membrane permeabilization in Escherichia coli ATCC 25922 assessed as increase in NPN uptake at 3.13 to 25 ug/ml incubated for 10 mins by fluorescence assay. Format: functional, organism-based. The method, boiled down:
as §1

Assay [10] concerns Escherichia coli. Description: Induction of outer membrane permeabilization in Escherichia coli ATCC 25922 assessed as increase in propidium iodide uptake at 3.13 to 25 ug/ml by PI staining based flow cytometric analysis. Format: functional, organism-based. The method, boiled down: as §2
In assay [11] the test system is Escherichia coli ATCC 25922. Description: Inhibition of AcrAB-TolC efflux pump in Escherichia coli ATCC 25922 assessed as inhibition of Hoechst 33342 efflux at 3.13 to 25 ug/ml pre-incubated for 5 mins followed by glucose addition by Hoechst 33342 staining based fluorescence assay. The method, boiled down: as §4
The test system of assay [12] is Escherichia coli. Description: Increase in membrane potential in Escherichia coli ATCC 25922 at 25 ug/ml incubated fro 30 mins by DiOC2 probe based flow cytometric analysis. Format: functional, organism-based. The method, boiled down: as §3
Assay [13] has as its system Escherichia coli. Description: Induction of inner membrane permeabilization in Escherichia coli ATCC 25922 assessed as increase in propidium iodide uptake at 3.13 to 25 ug/ml by PI staining based flow cytometric analysis. Format: functional, organism-based. The method, boiled down: as §2
Assay [14] deals with Escherichia coli. Description: Disruption of membrane potential in Escherichia coli ATCC 25922 at 25 ug/ml incubated fro 30 mins by DiOC2 probe based flow cytometric analysis. Format: functional, organism-based. The method, boiled down:
as §3

`NCC[C@H](N)CCNCC(CCc1ccccc1)CCc1ccccc1` registered an MIC in the assay with Escherichia coli [1] of 50 µg/mL (≈ 141 µM). The “fold change (FC)” value in the assay on Escherichia coli [2] came to 64.

In turn, `NCCC[C@H](N)CNC(=O)CCCc1ccccc1` returned an MIC with Escherichia coli [1] of over 200 µg/mL. Moreover, in the assay on Escherichia coli [2], the “fold change (FC)” value is 1.

`NCCC[C@H](N)CNC(=O)CC(Cc1ccccc1)Cc1ccccc1` displayed an MIC against Escherichia coli [1] of 200 µg/mL (≈ 566 µM). Also, the “fold change (FC)” value in the assay on Escherichia coli [2] is listed as 16.

In the assay on Escherichia coli [1], `NCCC[C@H](N)CNC(=O)CC(c1ccccc1)c1ccccc1` had a minimum inhibitory concentration (MIC) of over 200 µg/mL. In addition, the “fold change (FC)” value in the assay with Escherichia coli [2] is on record as 1.

Regarding `NCC[C@H](N)CCNC(=O)C(CCc1ccccc1)CCc1ccccc1`, 200 µg/mL (≈ 544 µM) was the least that counted as inhibitory with Escherichia coli [1] (MIC). Moreover, the “fold change (FC)” value in the assay with Escherichia coli [2] was 16.

`CNCCC[C@H](N)CNC(=O)C(CCc1ccccc1)CCc1ccccc1` registered an MIC with Escherichia coli [1] of 50 µg/mL (≈ 131 µM). For the same compound, in the assay on Escherichia coli [2], the “fold change (FC)” value worked out at 2.

Compound `NC[C@@H](N)CCCNC(=O)C(CCc1ccccc1)CCc1ccccc1` came in with an MIC against Escherichia coli [1] of 100 µg/mL (≈ 272 µM). In the assay with Escherichia coli [2], the “fold change (FC)” value was determined as 32.

In the assay with Escherichia coli [1], `NNCCC[C@H](N)CNC(=O)C(CCc1ccccc1)CCc1ccccc1` registered an MIC of 200 µg/mL (≈ 523 µM). Moreover, the “fold change (FC)” value in the assay on Escherichia coli [2] was 1.

`CN(C)CCC[C@H](N)CNC(=O)C(CCc1ccccc1)CCc1ccccc1`: the MIC against Escherichia coli [1] worked out at 200 µg/mL (≈ 506 µM). In the assay with Escherichia coli [2], the “fold change (FC)” value was 2.

In the assay with Escherichia coli [1], `CN(C)[C@@H](CCCN)CNC(=O)C(CCc1ccccc1)CCc1ccccc1` registered an MIC of 100 µg/mL (≈ 253 µM). Besides, the “fold change (FC)” value in the assay on Escherichia coli [2] turned out to be 2.

In turn, `CN(C[C@@H](N)CCCN)C(=O)C(CCc1ccccc1)CCc1ccccc1` registered an MIC against Escherichia coli [1] of over 200 µg/mL. Further, the “fold change (FC)” value with Escherichia coli [2] is given as 1.

`NCC[C@H](N)CNC(=O)C(CCc1ccccc1)CCc1ccccc1` came in with an MIC with Escherichia coli [1] of 100 µg/mL (≈ 283 µM). Further, the fold change (FC) with Escherichia coli [2] worked out at 2.

In turn, `NCCC[C@H](N)CNC(=O)CCc1ccccc1` came in with an MIC with Escherichia coli [1] of over 200 µg/mL. Besides, the “fold change (FC)” value with Escherichia coli [2] was found to be 1.

Consider `N=C(N)NCCC[C@H](N)CNC(=O)C(CCc1ccccc1)CCc1ccccc1`, for which the MIC against Escherichia coli [1] is over 200 µg/mL. Also, the “fold change (FC)” value in the assay on Escherichia coli [2] is on record as 4.

In turn, `NC[C@@H](N)CCCNCC(CCc1ccccc1)CCc1ccccc1` displayed a minimal inhibitory concentration (MIC) with Escherichia coli [1] of 100 µg/mL (≈ 283 µM). The “fold change (FC)” value with Escherichia coli [2] turned out to be 32.

`NC[C@H](N)CNC(=O)C(CCc1ccccc1)CCc1ccccc1` yielded an MIC in the assay on Escherichia coli [1] of 200 µg/mL (≈ 589 µM). Further, the fold change (FC) with Escherichia coli [2] came out at 16.

Turning to `NCCC[C@H](N)C(=O)NC(CCc1ccccc1)CCc1ccccc1`, the MIC in the assay with Escherichia coli [1] is over 100 µg/mL. The “fold change (FC)” value with Escherichia coli [2] stood at 4.

Regarding `CN[C@@H](CCCN)CNC(=O)C(CCc1ccccc1)CCc1ccccc1`, the MIC in the assay on Escherichia coli [1] is over 200 µg/mL. For the same compound, the “fold change (FC)” value in the assay on Escherichia coli [2] amounted to 1.

With `NCCC[C@H](N)CNC(=O)C(c1ccccc1)c1ccccc1`, the MIC in the assay on Escherichia coli [1] is over 200 µg/mL. Further, in the assay with Escherichia coli [2], the “fold change (FC)” value is reported as 2.

On to `NCCC[C@H](N)CNC(=O)CC(CCc1ccccc1)CCc1ccccc1`, for which the Activity result in the assay on Escherichia coli [3] is “Dose-dependent effect”. Besides, it took 50 µg/mL (≈ 131 µM) to inhibit growth in the assay on Escherichia coli [1] (MIC). In addition, the outcome in the assay with Escherichia coli [4] and in the assay with Escherichia coli [5] was Active. The result in the assay with Escherichia coli [6] was inactive. Moreover, the Ratio with Escherichia coli [7] was 128. Moreover, the “fold change (FC)” value with Escherichia coli [2] is on record as 512. In addition, the inhibition entry in assay [8] was “Dose-dependent effect”.

`NCCC[C@H](N)CNC(=O)C(CCc1ccccc1)CCc1ccccc1` yielded a minimum inhibitory concentration (MIC) in the assay on Escherichia coli [1] of 50 µg/mL (≈ 136 µM). In addition, the “fold change (FC)” value in the assay on Escherichia coli [2] was 16.

Compound `N=C(N)NCCC[C@H](NC(=O)[C@@H](N)Cc1ccccc1)C(=O)Nc1ccc2ccccc2c1` [PABETAN] (H-Phe-Arg-βNA) came in with an MIC in the assay on Escherichia coli [1] of over 200 µg/mL. Moreover, the “fold change (FC)” value in the assay on Escherichia coli [2] is reported as 4.

In the assay with Escherichia coli [1], `NCCC[C@H](N)CNC(=O)C(Cc1ccccc1)Cc1ccccc1` had an MIC of over 200 µg/mL. Moreover, the “fold change (FC)” value in the assay with Escherichia coli [2] came to 1.

In the case of `NCCC[C@H](N)CNCC(CCc1ccccc1)CCc1ccccc1`, in the assay on Escherichia coli [1], it took 100 µg/mL (≈ 283 µM) to inhibit growth (MIC). In addition, in the assay on Escherichia coli [9], the Activity result is “Dose-dependent effect”. The result in the assay on Escherichia coli [10], in the assay with Escherichia coli [12] and in the assay on Escherichia coli [13] was Active. Also, in the assay on Escherichia coli [7], the Ratio worked out at 32. Further, the inhibition result in [11] is “Dose-dependent effect”. In addition, the “fold change (FC)” value with Escherichia coli [2] turned out to be 128. Moreover, in the assay with Escherichia coli [14], the result was inactive.

On to `NCCC[C@@H](N)CNC(=O)C(CCc1ccccc1)CCc1ccccc1`, for which the MIC against Escherichia coli [1] turned out to be 50 µg/mL (≈ 136 µM). In the assay on Escherichia coli [2], the “fold change (FC)” value is 16.

As a reminder, the MIC is the lowest concentration found to suppress growth. High values mean weaker potency, low ones greater potency.
